Assay [1] relates to OVCAR-3. As to the kind of experiment: Cytotoxicity against human OVCAR3 cells after 72 hrs by CellTiter 96 Aqueous One Solution reagent based assay. The note with it: OVCAR-3, 72 h. The class given is functional, cell-based.
Assay [2] in a line: Inhibition of porcine cortex Na+/K+-ATPase using ATP as substrate after 15 mins by ADP-Glo Reagent based method. The arrangement: species or system Sus scrofa. The gist of the method:
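Enzyme from porcine cerebral cortex in assay buffer, preincubated with compound in DMSO or DMSO alone; ATP added, 15 min reaction. ADP formed was quantified luminescently: 40 min with ADP-Glo reagent, then 60 min with detection reagent (luciferin/luciferase). Concentration-response over a range of concentrations; IC50 derived; triplicate, three independent experiments.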
For orientation: ADP-Glo turns the ADP formed in a reaction into a luminescent signal.

In assay [3] the test system is MDA-MB-435. As to the kind of experiment: Cytotoxicity against human MDA-MB-435 cells after 72 hrs by CellTiter 96 Aqueous One Solution reagent based assay. The class given is functional, cell-based. The note with it: MDA-MB-435, 72 h.
For assay [4], the system named is MDA-MB-231. Kind of assay: Cytotoxicity against human MDA-MB-231 cells after 72 hrs by CellTiter 96 Aqueous One Solution reagent based assay. It is filed as functional, cell-based. Particulars: MDA-MB-231, 72 h.
The test system of assay [5] is HT-29. Kind of assay: Cytotoxicity against human HT-29 cells after 72 hrs by CellTiter 96 Aqueous One Solution reagent based assay. The class given is functional, cell-based. The note with it: HT-29, 72 h.
Assay [6] has as its system NCI-H1299. Kind of assay: Inhibition of glucose transporter in human NCI-H1299 cells assessed as reduction in [3H]2-deoxy-D-glucose uptake at 30 uM preincubated for 15 mins followed by [3H]2-deoxy-D-glucose addition and measured after 40 mins by liquid scintillation counting method. It is filed as cell-based. The gist of the method: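 H1299 NSCLC cells (maintained in DMEM, 25 mM glucose, 10% FBS) serum-starved 1.5 h in FBS-free DMEM, then 30 min in glucose-free KRP buffer. Compound at 30 μM final, 15 min; uptake started with 37 MBq/L 2-deoxy-D-[3H]glucose plus 1 mM glucose (final), 40 min. Stopped with PBS, lysate radioactivity counted. Vehicle negative control, WZB117 positive control; n = 3, Student's t-test versus vehicle.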

Structures are written as SMILES. pIC50: −log10 of the molar value. Active and inactive are the calls of the source. The rule behind the calls is not given here. Bounds are passed on as bounds.

For `C[C@H]1O[C@@H](O[C@H]2[C@@H](O)C[C@H](O[C@H]3[C@@H](O)C[C@H](O[C@H]4CC[C@@]5(C)[C@H](CC[C@@H]6[C@@H]5C[C@@H](O)[C@]5(C)[C@H]([C@@H]7CC(=O)O[C@@H]7O)CC[C@]65O)C4)O[C@@H]3C)O[C@@H]2C)C[C@H](O)[C@@H]1O`, the pIC50 in assay [1] is less than 5.00; in assay [2], 3.80; in assay [3], less than 5.00; in assay [4], less than 5.00; in assay [5], less than 5.00.
For `C[C@]12[C@H](O)CC3=C(CC[C@@H]4C[C@@H](O)CC[C@]34C)[C@H]1CC[C@@H]2C1=CC(=O)OC1`, the pIC50 in assay [1], in assay [3], in assay [4] and in assay [5] was less than 5.00 in each case.
Consider `C[C@H]1O[C@@H](O[C@H]2[C@@H](O)C[C@H](O[C@H]3[C@@H](O)C[C@H](O[C@H]4CC[C@@]5(C)[C@H](CC[C@@H]6[C@@H]5C[C@@H](O)[C@]5(C)[C@@H](C7=CC(=O)OC7)CC[C@]65O)C4)O[C@@H]3C)O[C@@H]2C)C[C@H](O)[C@@H]1O` [DIGOXIN], for which the pIC50 is 6.64 in assay [2], 6.77 in assay [3], 6.51 in assay [4] and 6.55 in assay [5]. Besides, the result in assay [6] was inactive.
With `CC(=O)O[C@H]1[C@@H](OC(C)=O)C[C@H](O[C@H]2[C@@H](OC(C)=O)C[C@H](O[C@H]3[C@@H](OC(C)=O)C[C@H](O[C@H]4CC[C@@]5(C)[C@H](CC[C@@H]6[C@@H]5C[C@@H](OC(C)=O)[C@]5(C)[C@@H](C7=CC(=O)OC7)CC[C@]65O)C4)O[C@@H]3C)O[C@@H]2C)O[C@@H]1C`, the pIC50 is 5.09 in assay [1], less than 5.00 in assay [3], less than 5.00 in assay [4] and less than 5.00 in assay [5].
In the case of `C[C@]12CC[C@H](O)C[C@H]1CC[C@@H]1[C@@H]2C[C@@H](O)[C@]2(C)[C@@H](C3=CC(=O)OC3)CC[C@]12O` [DIGOXIGENIN], the pIC50 was 5.62 in assay [1], 6.05 in assay [3], 5.49 in assay [4] and 5.44 in assay [5].
Take `CC(=O)O[C@H]1[C@@H](OC(C)=O)C[C@H](O[C@H]2[C@@H](O)C[C@H](O[C@H]3[C@@H](O)C[C@H](O[C@H]4CC[C@@]5(C)[C@H](CC[C@@H]6[C@@H]5C[C@@H](OC(C)=O)[C@]5(C)[C@@H](C7=CC(=O)OC7)CC[C@]65O)C4)O[C@@H]3C)O[C@@H]2C)O[C@@H]1C`: the pIC50 in assay [1] is 5.21; in assay [3], less than 5.00; in assay [4], less than 5.00; in assay [5], less than 5.00.

The pIC50 is the negative decadic logarithm of the IC50, by convention in mol/L.

The values are drawn from ChEMBL document CHEMBL4613252 (J Nat Prod, 2020).
